Assay results taken from ChEMBL document CHEMBL1132476, “Design and synthesis of novel alpha(1)(a) adrenoceptor-selective antagonists. 1. Structure-activity relationship in dihydropyrimidinones” (J Med Chem, 1999).

Legend:
Rattus norvegicus [1] = species on record: Rattus norvegicus; assay: Antagonistic activity against norepinephrine induced contractions in rat aorta.; assay type: functional
Rattus norvegicus [2] = species on record: Rattus norvegicus; assay: (§1) Duration of action in rat; assay type: functional
Summary of the method: (§2)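 Anesthetized (urethane) male Sprague-Dawley rats (300–400 g), kept at 37 °C rectal temperature. Anterior prostate attached to a force transducer at 2 g resting tension. Pretreatment: atropine and propranolol (1 mg/kg each). Contractions were evoked by agonist (phenylephrine 10 μg/kg or (R)-A-61603 30 ng/kg), given 5 min after antagonist and then every 30 min for up to 4 h.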

Rattus norvegicus [3] = species on record: Rattus norvegicus; assay: Dose required to produce 50% inhibition of phenylephrine induced contractile response in situ rat prostate.; assay type: functional, Prostate gland
Summary of the method: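 Male Sprague-Dawley rats (300–400 g), urethane-anesthetized, held at 37 °C rectal, pretreated with atropine and propranolol (1 mg/kg each). Anterior prostate on a force transducer at 2 g resting tension; phenylephrine challenge 10 μg/kg. For AD50, rising noncumulative antagonist doses were given every 20 min, with agonist 5 min after each. For duration, agonist was given 5 min after antagonist, then every 30 min for up to 4 h.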

Rattus norvegicus [4] = species on record: Rattus norvegicus; assay: Dose required to produce 50% inhibition of phenylephrine induced diastolic blood pressure in rat.; assay type: functional, Artery
Canis familiaris [5] = species on record: Canis familiaris; assay: Potency to inhibi phenylephrine stimulated diastolic blood pressure in dog.; assay type: functional, Canis lupus familiaris, Artery
Summary of the method: (§3)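 Male mongrel dogs (9–14 kg), pentobarbital-anesthetized (35 mg/kg iv plus 4–5 mg/kg/h infusion), ventilated, with femoral catheters. Control iv bolus phenylephrine dose–response curves for intraurethral and diastolic pressure, repeated after successive iv antagonist doses (30, 100, 300). Kb by Arunlakshana–Schild analysis.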

Canis familiaris [6] = species on record: Canis familiaris; assay: Potency to inhibit phenylephrine stimulated intraurethral pressure in dog.; assay type: functional, Canis lupus familiaris, Urethra; summary of the method: as §3
Canis familiaris [7] = species on record: Canis familiaris; assay: Antagonism against phenylephrine induced contractions in isolated prostate tissue of dog; assay type: functional, Canis lupus familiaris, Prostate gland
Summary of the method: (§4)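 Isolated prostate strips (rat or dog) contracted with phenylephrine as agonist. Antagonist potency is expressed as Kb, derived from the shift in the agonist response by a previously published method.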

Rattus norvegicus [8] = species on record: Rattus norvegicus; assay: Antagonism against phenylephrine induced contractions in isolated prostate tissue of rat; assay type: functional, Prostate gland; summary of the method: as §4
Canis familiaris [9] = species on record: Canis familiaris; assay: Potency to inhibit phenylephrine stimulated diastolic blood pressure in dog.; assay type: functional, Canis lupus familiaris, Artery; summary of the method: as §3
Rattus norvegicus [10] = species on record: Rattus norvegicus; assay: Antagonistic activity against norepinephrine induced contractions in rat vas deferens.; assay type: functional
[11] = biological target: T1, Adrenergic receptor alpha-1 (Rattus norvegicus, UniProt P15823+P23944+P43140); assay: In vitro binding affinity against Alpha-1A adrenergic receptor in isolated prostate tissue of rat; assay type: tissue-based, Prostate gland
T1 sequence (P15823 whole entry): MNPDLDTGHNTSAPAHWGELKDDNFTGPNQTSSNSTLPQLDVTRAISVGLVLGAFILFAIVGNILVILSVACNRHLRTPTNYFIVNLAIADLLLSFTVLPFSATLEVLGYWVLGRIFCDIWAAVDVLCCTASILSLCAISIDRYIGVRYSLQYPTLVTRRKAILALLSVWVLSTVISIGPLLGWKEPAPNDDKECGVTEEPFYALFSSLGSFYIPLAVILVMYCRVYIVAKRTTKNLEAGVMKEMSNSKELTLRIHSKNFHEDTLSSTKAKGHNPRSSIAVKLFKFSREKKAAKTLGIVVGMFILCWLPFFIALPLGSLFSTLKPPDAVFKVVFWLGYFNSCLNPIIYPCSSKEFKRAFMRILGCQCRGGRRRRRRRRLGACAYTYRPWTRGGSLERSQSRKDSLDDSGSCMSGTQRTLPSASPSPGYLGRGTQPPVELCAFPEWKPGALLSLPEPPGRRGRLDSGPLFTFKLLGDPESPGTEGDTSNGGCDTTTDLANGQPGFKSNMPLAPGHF
T1 sequence (P23944 whole entry): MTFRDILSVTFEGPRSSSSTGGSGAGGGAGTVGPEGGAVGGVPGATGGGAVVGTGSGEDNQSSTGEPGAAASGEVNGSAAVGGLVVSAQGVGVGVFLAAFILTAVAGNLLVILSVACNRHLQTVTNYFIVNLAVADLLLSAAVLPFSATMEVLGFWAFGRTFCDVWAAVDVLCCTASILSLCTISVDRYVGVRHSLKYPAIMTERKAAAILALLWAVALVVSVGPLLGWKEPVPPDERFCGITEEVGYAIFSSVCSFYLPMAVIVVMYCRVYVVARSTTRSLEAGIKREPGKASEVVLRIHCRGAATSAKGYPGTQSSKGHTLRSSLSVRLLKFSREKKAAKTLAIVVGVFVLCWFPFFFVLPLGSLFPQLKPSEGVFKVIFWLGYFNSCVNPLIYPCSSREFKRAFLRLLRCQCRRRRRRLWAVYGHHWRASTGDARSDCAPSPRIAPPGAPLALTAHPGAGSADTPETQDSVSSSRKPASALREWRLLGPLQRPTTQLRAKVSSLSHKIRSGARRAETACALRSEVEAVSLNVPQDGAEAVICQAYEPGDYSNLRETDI
T1 sequence (P43140 whole entry): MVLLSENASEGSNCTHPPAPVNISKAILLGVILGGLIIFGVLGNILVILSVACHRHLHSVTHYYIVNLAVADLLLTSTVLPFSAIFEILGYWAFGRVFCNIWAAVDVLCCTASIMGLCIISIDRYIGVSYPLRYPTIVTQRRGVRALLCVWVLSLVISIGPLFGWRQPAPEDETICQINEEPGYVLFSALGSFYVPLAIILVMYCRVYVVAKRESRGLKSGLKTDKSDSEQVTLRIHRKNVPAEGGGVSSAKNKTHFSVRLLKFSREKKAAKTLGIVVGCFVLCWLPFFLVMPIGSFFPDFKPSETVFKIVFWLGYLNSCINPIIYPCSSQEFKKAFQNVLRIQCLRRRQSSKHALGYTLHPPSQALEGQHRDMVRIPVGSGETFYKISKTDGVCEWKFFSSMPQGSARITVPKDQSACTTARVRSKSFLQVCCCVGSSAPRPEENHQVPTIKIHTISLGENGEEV

Homo sapiens = species on record: Homo sapiens; assay: Antagonism against phenylephrine induced contractions in isolated prostate tissue of human; assay type: functional; settings: Prostate gland
[12] = biological target: Adrenergic receptor alpha-1 (Rattus norvegicus) (UniProt P15823+P23944+P43140); assay: Antagonistic activity against Alpha-1 adrenergic receptor in rat prostate tissue using A61603 as agonist; assay type: functional, tissue-based; settings: Prostate gland
Rattus norvegicus [13] = species on record: Rattus norvegicus; assay: as §1; assay type: ADME, organism-based; settings: in vivo; summary of the method: as §2

Compound	Kb (Rattus norvegicus [1])	Duration of action (Rattus norvegicus [2])	AD50 (Rattus norvegicus [3])	AD50 (Rattus norvegicus [4])	Kb (Canis familiaris [5])	Kb (Canis familiaris [6])	Kb (Canis familiaris [7])	Kb (Rattus norvegicus [8])	Kb (Canis familiaris [9])	Kb (Rattus norvegicus [10])	Ki [11]	Kb (Homo sapiens)	Kb [12]	Duration of action (Rattus norvegicus [13])
COc1cc2nc(N3CCN(C(=O)C4CCCO4)CC3)nc(N)c2cc1OC (stereo not drawn) [TERAZOSIN]	19 nM	>4 h	52 µg/kg	65 µg/kg	15.7 µg/kg	16.4 µg/kg	–	–	–	–	–	–	–	–
CCC1=C(C(N)=O)C(c2ccc(F)c(F)c2)N(C(=O)NCCCN2CCC(C(=O)OC)(c3ccccc3)CC2)C(=O)N1 (stereo not drawn)	> 1000 nM	–	20 µg/kg	>3000 µg/kg	–	4.2 µg/kg	3.7 nM	1 nM	187 µg/kg	2.5 nM	0.27 nM	0.39 nM	0.3 nM	> 4 h
